# Experimental data reported in ChEMBL document CHEMBL3826910, “Discovery of 3-(5'-Substituted)-Benzimidazole-5-(1-(3,5-dichloropyridin-4-yl)ethoxy)-1H-indazoles as Potent Fibroblast Growth Factor Receptor Inhibitors: Design, Synthesis, and Biological Evaluation” (J Med Chem, 2016).
# pIC50: −log10 of the molar value. Activity calls are given as the source filed them. The rule behind the calls is not given here.
# Assays:
# NCI-H1581 [1] = experiment: Antitumor activity against FGFR1-amplified human NCI-H1581 cells xenografted in nude mouse assessed as tumor growth inhibition at 2 mg/kg, po qd administered for 21 days measured on day 21 post last dose relative to vehicle-treated control; format: functional; conditions: 504 h, read-out: TGI
# Procedure, shortened: (§1)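 Female nude mice (4–6 weeks) housed under SPF conditions. NCI-H1581 tumours were first grown from 5 × 10^6 cells s.c., and 1.5 mm3 fragments were then transplanted s.c. into the right flank. At 115 mm3, mice were randomized and given vehicle or compound orally once daily for 21 days (2 or 10 mg/kg). Tumours were measured by caliper twice weekly, with TV = length × width²/2.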
# cells [2] = conditions: Homo sapiens, KG-1, 72 h
# [3] = target: Proto-oncogene tyrosine-protein kinase Src (Homo sapiens, UniProt P12931); experiment: Inhibition of recombinant human c-Src using poly (Glu, Tyr) 4:1 as substrate after 60 mins by ELISA
# Procedure, shortened: (§2)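 Purified recombinant kinases tested by ELISA on plates pre-coated with 20 µg/mL poly(Glu,Tyr) 4:1. Reaction run 60 min at 37 °C. Read-out: PY99 anti-phosphotyrosine antibody, HRP anti-mouse IgG and o-phenylenediamine/H2O2, with A490 measured. IC50 from inhibition curves, two independent experiments.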
# NCI-H1581 [4] = experiment: Antitumor activity against human NCI-H1581 cells xenografted in nude mouse assessed as tumor growth inhibition at 10 mg/kg, po qd administered for 21 days measured on day 21 post last dose relative to vehicle-treated control; format: functional; conditions: 504 h, read-out: TGI; procedure, shortened: as §1
# [5] = target: T1, Fibroblast growth factor receptor 2 (Homo sapiens, UniProt P21802); experiment: Inhibition of FGFR2 in human SNU15 cells assessed as reduction of PLCgamma phosphorylation at 0.1 to 10 nM after 2 hrs by Western blot method; format: cell-based
# [6] = target: T1, Fibroblast growth factor receptor 2; experiment: Inhibition of FGFR2 phosphorylation in human SNU15 cells at 0.1 to 10 nM after 2 hrs by Western blot method; format: cell-based
# [7] = AUC (0 to infinity) in Sprague-Dawley rat at 1 mg/kg, iv; format: ADME, organism-based; design: dose 1 mg/kg, time infinity, route intravenous; conditions: in vivo
# [8] = target: Platelet-derived growth factor receptor alpha (Homo sapiens, UniProt P16234); experiment: Inhibition of recombinant human PDGFRalpha using poly (Glu, Tyr) 4:1 as substrate after 60 mins by ELISA; procedure, shortened: as §2
# [9] = target: T2, Fibroblast growth factor receptor 1 (Homo sapiens, UniProt P11362); experiment: Inhibition of FGFR1 in human KG1 cells assessed as reduction of ERK phosphorylation at 0.1 to 10 nM after 2 hrs by Western blot method; format: cell-based; conditions: KG-1
# Procedure, shortened: (§3)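 KG-1 cells treated at indicated concentrations for 2 h, then lysed in 1× SDS sample buffer. Lysates run on 10% SDS-PAGE, transferred to nitrocellulose, and probed for phospho-FGFR, PLCγ and Erk. Detection by enhanced chemiluminescence.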
# Target sequence in this assay (P11362 22-822 limits assumed): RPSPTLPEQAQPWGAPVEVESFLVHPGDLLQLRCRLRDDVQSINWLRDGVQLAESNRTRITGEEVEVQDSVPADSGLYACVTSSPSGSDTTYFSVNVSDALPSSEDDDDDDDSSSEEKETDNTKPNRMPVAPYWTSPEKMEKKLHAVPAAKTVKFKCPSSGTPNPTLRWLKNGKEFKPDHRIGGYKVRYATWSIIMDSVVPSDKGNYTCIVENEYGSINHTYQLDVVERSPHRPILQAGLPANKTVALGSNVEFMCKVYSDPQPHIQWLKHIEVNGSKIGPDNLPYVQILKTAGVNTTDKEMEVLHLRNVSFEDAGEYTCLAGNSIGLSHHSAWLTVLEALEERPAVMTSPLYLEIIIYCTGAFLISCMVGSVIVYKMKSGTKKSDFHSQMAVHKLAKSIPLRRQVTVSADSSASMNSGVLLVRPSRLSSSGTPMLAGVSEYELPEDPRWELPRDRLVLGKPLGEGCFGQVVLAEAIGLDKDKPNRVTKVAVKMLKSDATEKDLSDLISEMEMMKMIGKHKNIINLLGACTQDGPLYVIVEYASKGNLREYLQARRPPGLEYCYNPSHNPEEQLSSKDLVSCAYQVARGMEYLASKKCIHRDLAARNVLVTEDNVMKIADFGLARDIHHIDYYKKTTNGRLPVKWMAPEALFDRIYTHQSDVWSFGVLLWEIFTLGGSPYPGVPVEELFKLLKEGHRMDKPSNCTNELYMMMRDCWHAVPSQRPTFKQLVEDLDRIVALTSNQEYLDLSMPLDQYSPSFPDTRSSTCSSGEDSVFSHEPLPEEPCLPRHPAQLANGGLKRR
# Bcr/Abl fusion protein = Bcr/Abl fusion protein (Homo sapiens, UniProt P00519); experiment: Inhibition of recombinant human Bcr-Abl using poly (Glu, Tyr) 4:1 as substrate after 60 mins by ELISA; format: protein assay; procedure, shortened: as §2
# [10] = AUC (0 to infinity) in Sprague-Dawley rat at 5 mg/kg, po; format: ADME, organism-based; design: dose 5 mg/kg, route oral, time infinity; conditions: in vivo
# Procedure, shortened: (§4)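 Male SD rats (n = 3) dosed orally by gavage at 5 mg/kg as a suspension in 0.5% CMC-Na. Quantified by LC-MS/MS. An IV arm (1 mg/kg) was run in parallel.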
# Ephrin type-A receptor 2 = Ephrin type-A receptor 2 (Homo sapiens, UniProt P29317); experiment: Inhibition of recombinant human EPHA2 using poly (Glu, Tyr) 4:1 as substrate after 60 mins by ELISA; procedure, shortened: as §2
# [11] = target: Vascular endothelial growth factor receptor 1 (Homo sapiens, UniProt P17948); experiment: Inhibition of recombinant human Flt1 using poly (Glu, Tyr) 4:1 as substrate after 60 mins by ELISA; procedure, shortened: as §2
# [12] = Cmax in Sprague-Dawley rat at 1 mg/kg, iv; format: ADME, organism-based; design: dose 1 mg/kg, route intravenous; conditions: in vivo
# cells [13] = conditions: Homo sapiens, RT-112, 72 h
# NCI-H1581 [14] = experiment: Antiproliferative activity against FGFR1-amplified human NCI-H1581 cells after 72 hrs by CCK8/MTT assay; format: functional, cell-based; conditions: NCI-H1581, 72 h
# [15] = target: Vascular endothelial growth factor receptor 2 (Homo sapiens, UniProt P35968); experiment: Inhibition of recombinant human VEGFR2 using poly (Glu, Tyr) 4:1 as substrate after 60 mins by ELISA
# [16] = Volume of distribution at steady state in Sprague-Dawley rat at 1 mg/kg, iv; format: ADME, organism-based; conditions: in vivo, read-out: Vdss
# [17] = target: Receptor tyrosine-protein kinase erbB-2 (Homo sapiens, UniProt P04626); experiment: Inhibition of recombinant human ErbB2 using poly (Glu, Tyr) 4:1 as substrate after 60 mins by ELISA; procedure, shortened: as §2
# [18] = target: Hepatocyte growth factor receptor (Homo sapiens, UniProt P08581); experiment: Inhibition of recombinant human c-Met using poly (Glu, Tyr) 4:1 as substrate after 60 mins by ELISA; procedure, shortened: as §2
# [19] = target: Fibroblast growth factor receptor 4 (Homo sapiens, UniProt P22455); experiment: Inhibition of recombinant human FGFR4 using poly (Glu, Tyr) 4:1 as substrate after 60 mins by ELISA; procedure, shortened: as §2
# [20] = Cmax in Sprague-Dawley rat at 5 mg/kg, po; format: ADME, organism-based; design: dose 5 mg/kg, route oral; conditions: in vivo; procedure, shortened: as §4
# NCI-H1581 [21] = experiment: Antitumor activity against human NCI-H1581 cells xenografted in po dosed nude mouse assessed as tumor growth inhibition administered as qd for 21 days measured on day 21 post last dose; format: functional, organism-based; procedure, shortened: as §1
# [22] = target: Proto-oncogene tyrosine-protein kinase receptor Ret (Homo sapiens, UniProt P07949); experiment: Inhibition of recombinant human RET using poly (Glu, Tyr) 4:1 as substrate after 60 mins by ELISA; procedure, shortened: as §2
# Mus musculus = experiment: Toxicity in nude mouse xenografted with human NCI-H1581 cells assessed as body weight loss at 2 to 10 mg/kg, po qd administered for 21 days measured during compound dosing; format: organism-based; conditions: in vivo, 504 h; procedure, shortened: as §1
# [23] = target: T2, Fibroblast growth factor receptor 1; experiment: Inhibition of FGFR1 in human KG1 cells assessed as reduction of PLCgamma phosphorylation at 0.1 to 10 nM after 2 hrs by Western blot method; format: cell-based; conditions: KG-1; procedure, shortened: as §3
# Target sequence in this assay (P11362 22-822 limits assumed): as above
# cells [24] = conditions: Homo sapiens, SNU-16, 72 h
# [25] = target: Epidermal growth factor receptor (Homo sapiens, UniProt P00533); experiment: Inhibition of recombinant human EGFR using poly (Glu, Tyr) 4:1 as substrate after 60 mins by ELISA; procedure, shortened: as §2
# [26] = Oral bioavailability in Sprague-Dawley rat at 5 mg/kg; format: ADME, organism-based; conditions: in vivo; procedure, shortened: as §4
# [27] = target: Fibroblast growth factor receptor 3 (Homo sapiens, UniProt P22607); experiment: Inhibition of recombinant human FGFR3 using poly (Glu, Tyr) 4:1 as substrate after 60 mins by ELISA; procedure, shortened: as §2
# [28] = Clearance in Sprague-Dawley rat at 1 mg/kg, iv; format: ADME, organism-based; conditions: in vivo
# [29] = target: T2, Fibroblast growth factor receptor 1; experiment: Inhibition of recombinant human FGFR1 using poly (Glu, Tyr) 4:1 as substrate after 60 mins by ELISA
# [30] = Tmax in Sprague-Dawley rat at 5 mg/kg, po; format: ADME, organism-based; conditions: in vivo; procedure, shortened: as §4
# [31] = Half life in Sprague-Dawley rat at 1 mg/kg, iv; format: ADME, organism-based; conditions: in vivo
# T1 sequence (P21802 22-821 limits assumed): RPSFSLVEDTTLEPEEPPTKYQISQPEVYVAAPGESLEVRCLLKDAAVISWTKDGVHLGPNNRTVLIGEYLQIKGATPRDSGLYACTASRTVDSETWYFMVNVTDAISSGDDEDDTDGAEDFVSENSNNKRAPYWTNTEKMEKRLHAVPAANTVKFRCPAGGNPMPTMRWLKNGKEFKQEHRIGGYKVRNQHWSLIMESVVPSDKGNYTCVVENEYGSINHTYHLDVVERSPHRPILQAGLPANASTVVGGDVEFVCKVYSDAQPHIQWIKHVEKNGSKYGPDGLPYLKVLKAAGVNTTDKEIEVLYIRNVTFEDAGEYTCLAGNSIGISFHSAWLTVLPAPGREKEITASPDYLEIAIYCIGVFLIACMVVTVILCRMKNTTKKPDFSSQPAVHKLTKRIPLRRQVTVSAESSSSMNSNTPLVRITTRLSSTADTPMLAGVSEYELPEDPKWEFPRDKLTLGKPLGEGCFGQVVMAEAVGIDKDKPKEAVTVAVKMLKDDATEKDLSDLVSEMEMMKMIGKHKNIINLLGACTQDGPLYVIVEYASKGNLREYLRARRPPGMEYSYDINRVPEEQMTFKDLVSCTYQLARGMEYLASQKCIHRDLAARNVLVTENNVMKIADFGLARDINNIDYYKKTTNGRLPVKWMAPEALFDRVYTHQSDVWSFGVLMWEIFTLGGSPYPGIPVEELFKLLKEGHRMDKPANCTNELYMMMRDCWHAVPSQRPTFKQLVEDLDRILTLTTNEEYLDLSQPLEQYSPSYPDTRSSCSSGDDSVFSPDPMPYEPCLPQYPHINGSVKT
# Vascular endothelial growth factor receptor 1, sequence (P17948 whole entry): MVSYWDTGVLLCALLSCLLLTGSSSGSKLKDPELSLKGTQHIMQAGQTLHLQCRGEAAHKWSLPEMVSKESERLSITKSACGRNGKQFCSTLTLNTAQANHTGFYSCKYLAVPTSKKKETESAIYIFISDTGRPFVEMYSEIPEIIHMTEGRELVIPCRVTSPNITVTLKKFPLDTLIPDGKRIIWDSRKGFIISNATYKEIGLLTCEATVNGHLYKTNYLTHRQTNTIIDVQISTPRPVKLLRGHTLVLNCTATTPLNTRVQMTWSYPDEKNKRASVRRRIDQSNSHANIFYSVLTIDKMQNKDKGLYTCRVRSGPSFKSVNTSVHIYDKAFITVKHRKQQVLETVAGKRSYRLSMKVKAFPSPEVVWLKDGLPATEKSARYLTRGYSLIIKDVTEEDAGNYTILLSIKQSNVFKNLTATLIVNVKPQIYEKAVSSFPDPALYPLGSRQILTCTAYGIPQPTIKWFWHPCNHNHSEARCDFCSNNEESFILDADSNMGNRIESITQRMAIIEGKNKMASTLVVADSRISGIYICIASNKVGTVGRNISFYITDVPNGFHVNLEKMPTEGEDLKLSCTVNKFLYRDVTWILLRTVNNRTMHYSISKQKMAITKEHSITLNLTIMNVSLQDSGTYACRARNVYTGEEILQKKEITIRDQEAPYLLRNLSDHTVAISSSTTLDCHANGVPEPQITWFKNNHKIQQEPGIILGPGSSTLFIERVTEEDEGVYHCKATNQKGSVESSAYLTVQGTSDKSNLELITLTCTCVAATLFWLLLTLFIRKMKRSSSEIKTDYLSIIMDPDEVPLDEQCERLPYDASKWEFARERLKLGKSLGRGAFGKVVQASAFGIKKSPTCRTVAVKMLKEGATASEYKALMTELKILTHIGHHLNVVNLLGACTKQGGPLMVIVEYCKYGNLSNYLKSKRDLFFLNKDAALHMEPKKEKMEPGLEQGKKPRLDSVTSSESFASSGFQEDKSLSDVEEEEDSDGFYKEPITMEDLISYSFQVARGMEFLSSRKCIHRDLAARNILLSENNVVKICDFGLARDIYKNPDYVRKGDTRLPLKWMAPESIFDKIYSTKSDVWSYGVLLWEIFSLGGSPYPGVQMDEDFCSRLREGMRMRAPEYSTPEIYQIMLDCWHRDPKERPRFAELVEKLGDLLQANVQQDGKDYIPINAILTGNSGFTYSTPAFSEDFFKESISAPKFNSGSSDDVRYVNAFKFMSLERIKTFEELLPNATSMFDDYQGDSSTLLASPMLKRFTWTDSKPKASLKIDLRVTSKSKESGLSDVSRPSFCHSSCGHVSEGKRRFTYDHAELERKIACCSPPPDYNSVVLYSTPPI
# Hepatocyte growth factor receptor, sequence (P08581 whole entry): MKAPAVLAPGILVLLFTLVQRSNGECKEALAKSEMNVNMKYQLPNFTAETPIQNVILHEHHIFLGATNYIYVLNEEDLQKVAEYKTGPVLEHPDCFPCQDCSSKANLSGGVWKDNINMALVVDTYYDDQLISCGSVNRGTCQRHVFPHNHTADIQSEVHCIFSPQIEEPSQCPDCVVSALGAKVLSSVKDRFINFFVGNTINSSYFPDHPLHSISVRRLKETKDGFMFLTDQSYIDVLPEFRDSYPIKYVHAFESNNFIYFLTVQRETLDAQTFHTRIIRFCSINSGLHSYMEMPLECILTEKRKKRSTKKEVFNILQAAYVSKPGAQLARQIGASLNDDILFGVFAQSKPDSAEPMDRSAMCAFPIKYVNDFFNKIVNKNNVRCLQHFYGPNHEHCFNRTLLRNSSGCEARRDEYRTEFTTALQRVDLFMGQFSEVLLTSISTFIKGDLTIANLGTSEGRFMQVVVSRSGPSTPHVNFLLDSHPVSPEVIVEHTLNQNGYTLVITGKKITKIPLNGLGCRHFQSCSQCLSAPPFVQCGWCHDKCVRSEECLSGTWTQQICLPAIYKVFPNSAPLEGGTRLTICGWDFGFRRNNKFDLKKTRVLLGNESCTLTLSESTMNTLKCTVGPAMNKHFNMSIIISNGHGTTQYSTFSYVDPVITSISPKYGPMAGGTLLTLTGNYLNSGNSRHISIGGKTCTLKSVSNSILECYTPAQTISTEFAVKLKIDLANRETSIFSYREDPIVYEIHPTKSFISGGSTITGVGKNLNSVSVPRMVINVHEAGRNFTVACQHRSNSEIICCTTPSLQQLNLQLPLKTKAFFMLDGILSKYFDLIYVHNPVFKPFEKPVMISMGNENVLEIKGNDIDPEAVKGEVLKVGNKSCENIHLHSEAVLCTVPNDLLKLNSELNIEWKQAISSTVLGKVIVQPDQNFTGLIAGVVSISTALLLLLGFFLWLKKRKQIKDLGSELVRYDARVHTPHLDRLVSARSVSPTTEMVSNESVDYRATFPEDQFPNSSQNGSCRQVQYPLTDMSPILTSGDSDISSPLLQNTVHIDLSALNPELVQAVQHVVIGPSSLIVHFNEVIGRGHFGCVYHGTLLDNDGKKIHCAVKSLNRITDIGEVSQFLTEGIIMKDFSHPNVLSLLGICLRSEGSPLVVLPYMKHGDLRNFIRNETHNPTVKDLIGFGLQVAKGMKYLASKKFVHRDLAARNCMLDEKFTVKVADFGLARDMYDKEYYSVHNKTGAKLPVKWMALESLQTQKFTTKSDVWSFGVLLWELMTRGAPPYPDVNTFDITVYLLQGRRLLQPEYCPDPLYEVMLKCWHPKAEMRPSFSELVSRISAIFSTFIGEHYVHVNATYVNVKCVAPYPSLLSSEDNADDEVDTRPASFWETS
# Proto-oncogene tyrosine-protein kinase Src, sequence (P12931 2-536 limits assumed): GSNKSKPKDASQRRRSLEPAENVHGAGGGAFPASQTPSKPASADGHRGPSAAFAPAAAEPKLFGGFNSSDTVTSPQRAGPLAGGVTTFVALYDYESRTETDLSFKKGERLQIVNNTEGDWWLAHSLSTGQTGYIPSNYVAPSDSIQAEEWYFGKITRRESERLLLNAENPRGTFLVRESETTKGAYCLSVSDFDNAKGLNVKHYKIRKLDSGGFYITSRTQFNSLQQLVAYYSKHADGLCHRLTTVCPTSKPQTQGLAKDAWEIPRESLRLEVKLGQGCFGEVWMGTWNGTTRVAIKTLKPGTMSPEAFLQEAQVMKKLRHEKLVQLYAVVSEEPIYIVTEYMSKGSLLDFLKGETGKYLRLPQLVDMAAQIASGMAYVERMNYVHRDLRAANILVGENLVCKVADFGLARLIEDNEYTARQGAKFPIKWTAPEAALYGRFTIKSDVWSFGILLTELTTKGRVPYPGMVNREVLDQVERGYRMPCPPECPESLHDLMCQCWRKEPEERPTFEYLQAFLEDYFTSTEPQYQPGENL
compound,measurement,setting,value
C[C@@H](Oc1ccc2[nH]nc(-c3nc4cc(N5CCN(C)CC5)ccc4[nH]3)c2c1)c1c(Cl)cncc1Cl,inhibition in vivo at 2 mg/kg,NCI-H1581 [1],44.5%
same,pIC50,cells [2],> 10.00
same,pIC50,[3],< 7.00
same,inhibition in vivo at 10 mg/kg,NCI-H1581 [4],96.9%
same,inhibition,[5],Active
same,inhibition,[6],Active
same,AUC(0-inf),[7],485 ng·h/mL
same,pIC50,[8],6.11
same,inhibition,[9],Active
same,pIC50,Bcr/Abl fusion protein,< 7.00
same,AUC(0-inf),[10],799 ng·h/mL
same,pIC50,Ephrin type-A receptor 2,< 7.00
same,pIC50,[11],< 7.00
same,Cmax,[12],300 ng/mL
same,pIC50,cells [13],> 10.00
same,pIC50,NCI-H1581 [14],8.38
same,pIC50,[15],8.12
same,Vd,[16],5.8 L/kg
same,pIC50,[17],< 6.00
same,pIC50,[18],< 7.00
same,pIC50,[19],8.21
same,Cmax,[20],97.2 ng/mL
same,TGI,NCI-H1581 [21],Dose-dependent effect
same,pIC50,[22],< 7.00
same,Activity,Mus musculus,Non-toxic
same,inhibition,[23],Active
same,pIC50,cells [24],> 10.00
same,pIC50,[25],< 6.00
same,bioavailability,[26],33%
same,pIC50,[27],8.70
same,clearance,[28],33.3 mL/min/kg
same,pIC50,[29],9.05
same,Tmax,[30],4 h
same,half-life,[31],2 h
